Laboratory results: ChEMBL document CHEMBL1142492 (J Med Chem, 2008)

Columns and labels:
[1] = biological target: Phosphatidylinositol 5-phosphate 4-kinase type-2 beta (Homo sapiens) (UniProt P78356); test: Inhibition of PIP5K2B at 3 uM
[2] = biological target: Serine/threonine-protein kinase 16 (Homo sapiens) (UniProt O75716); test: Inhibition of STK16 at 3 uM
[3] = biological target: Serine/threonine-protein kinase 36 (Homo sapiens) (UniProt Q9NRP7); test: Inhibition of STK36 at 3 uM
[4] = biological target: Serine/threonine-protein kinase SIK2 (Homo sapiens) (UniProt Q9H0K1); test: Inhibition of SNF1LK2 at 3 uM
[5] = biological target: NT-3 growth factor receptor (Homo sapiens) (UniProt Q16288); test: Inhibition of TRKC at 3 uM
[6] = biological target: Angiopoietin-1 receptor (Homo sapiens) (UniProt Q02763); test: Inhibition of TIE2 at 3 uM
Angiopoietin-1 receptor (Homo sapiens), sequence (Q02763 whole entry): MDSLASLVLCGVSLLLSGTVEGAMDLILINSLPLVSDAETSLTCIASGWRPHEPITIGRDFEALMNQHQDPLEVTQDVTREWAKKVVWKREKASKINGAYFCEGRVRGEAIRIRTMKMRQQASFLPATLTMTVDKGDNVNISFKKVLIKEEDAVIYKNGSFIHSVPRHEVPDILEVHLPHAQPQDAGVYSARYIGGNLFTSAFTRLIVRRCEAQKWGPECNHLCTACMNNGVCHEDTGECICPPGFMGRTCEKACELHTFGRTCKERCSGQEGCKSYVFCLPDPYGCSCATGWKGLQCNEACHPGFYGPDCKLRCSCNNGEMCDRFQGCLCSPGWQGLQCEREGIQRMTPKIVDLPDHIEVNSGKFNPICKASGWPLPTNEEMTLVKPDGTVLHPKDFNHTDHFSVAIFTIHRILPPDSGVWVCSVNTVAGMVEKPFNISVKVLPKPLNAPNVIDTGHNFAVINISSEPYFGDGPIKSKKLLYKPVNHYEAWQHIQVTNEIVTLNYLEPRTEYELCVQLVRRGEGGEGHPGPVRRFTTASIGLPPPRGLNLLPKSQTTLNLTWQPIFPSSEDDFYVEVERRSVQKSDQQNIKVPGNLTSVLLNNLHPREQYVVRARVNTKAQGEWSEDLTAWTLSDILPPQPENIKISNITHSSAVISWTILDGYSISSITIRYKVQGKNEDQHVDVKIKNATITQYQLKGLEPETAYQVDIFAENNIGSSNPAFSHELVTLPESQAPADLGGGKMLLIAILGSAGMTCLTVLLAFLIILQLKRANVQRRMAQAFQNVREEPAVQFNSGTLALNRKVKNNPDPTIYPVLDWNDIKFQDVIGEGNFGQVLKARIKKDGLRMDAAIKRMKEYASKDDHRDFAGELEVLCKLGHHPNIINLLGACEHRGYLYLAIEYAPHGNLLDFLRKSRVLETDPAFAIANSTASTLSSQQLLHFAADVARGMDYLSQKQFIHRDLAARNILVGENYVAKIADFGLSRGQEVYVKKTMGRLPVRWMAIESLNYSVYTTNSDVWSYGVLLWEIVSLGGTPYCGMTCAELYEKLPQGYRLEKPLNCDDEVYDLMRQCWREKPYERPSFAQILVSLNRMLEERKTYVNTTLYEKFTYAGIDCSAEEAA

[7] = system: Epidermal growth factor receptor (Homo sapiens), P00533 [L858R]; test: Inhibition of EGFR L858R mutant at 3 uM; format: protein assay
In short: (§1)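 Single-concentration kinase panel scoring: each value is the percentage of enzyme activity remaining relative to a DMSO-only control. An activity statistically indistinct from DMSO control was scored "no hit".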

[8] = biological target: Epidermal growth factor receptor (Homo sapiens) (UniProt P04626+P00533+Q15303+P21860); test: Inhibition of EGFR S752-I759del mutant at 3 uM; format: protein assay; in short: as §1
[9] = biological target: Mitogen-activated protein kinase 9 (Homo sapiens) (UniProt P45984); test: Inhibition of JNK2 at 3 uM
[10] = system: Mast/stem cell growth factor receptor Kit (Homo sapiens), P10721 [D816V]; test: Inhibition of KIT D816V mutant at 3 uM
[11] = system: Mast/stem cell growth factor receptor Kit (Homo sapiens), P10721 [V559D,V654A]; test: Inhibition of KIT V559D,V654A mutant at 3 uM
[12] = biological target: Serine/threonine-protein kinase LATS1 (Homo sapiens) (UniProt O95835); test: Inhibition of LATS1 at 3 uM
[13] = biological target: Serine/threonine-protein kinase 10 (Homo sapiens) (UniProt O94804); test: Inhibition of LOK at 3 uM
[14] = biological target: Tyrosine-protein kinase Fyn (Homo sapiens) (UniProt P06241); test: Inhibition of FYN at 3 uM; in short: as §1
[15] = biological target: Leukocyte tyrosine kinase receptor (Homo sapiens) (UniProt P29376); test: Inhibition of LTK at 3 uM
[16] = biological target: Mitogen-activated protein kinase kinase kinase 4 (Homo sapiens) (UniProt Q9Y6R4); test: Inhibition of MAP3K4 at 3 uM
[17] = biological target: Mitogen-activated protein kinase kinase kinase kinase 1 (Homo sapiens) (UniProt Q92918); test: Inhibition of MAP4K1 at 3 uM
[18] = biological target: Serine/threonine-protein kinase 38-like (Homo sapiens) (UniProt Q9Y2H1); test: Inhibition of NDR2 at 3 uM
[19] = biological target: Serine/threonine-protein kinase Nek1 (Homo sapiens) (UniProt Q96PY6); test: Inhibition of NEK1 at 3 uM
[20] = biological target: Serine/threonine-protein kinase Nek5 (Homo sapiens) (UniProt Q6P3R8); test: Inhibition of NEK5 at 3 uM
Serine/threonine-protein kinase Nek5 (Homo sapiens), sequence (Q6P3R8 whole entry): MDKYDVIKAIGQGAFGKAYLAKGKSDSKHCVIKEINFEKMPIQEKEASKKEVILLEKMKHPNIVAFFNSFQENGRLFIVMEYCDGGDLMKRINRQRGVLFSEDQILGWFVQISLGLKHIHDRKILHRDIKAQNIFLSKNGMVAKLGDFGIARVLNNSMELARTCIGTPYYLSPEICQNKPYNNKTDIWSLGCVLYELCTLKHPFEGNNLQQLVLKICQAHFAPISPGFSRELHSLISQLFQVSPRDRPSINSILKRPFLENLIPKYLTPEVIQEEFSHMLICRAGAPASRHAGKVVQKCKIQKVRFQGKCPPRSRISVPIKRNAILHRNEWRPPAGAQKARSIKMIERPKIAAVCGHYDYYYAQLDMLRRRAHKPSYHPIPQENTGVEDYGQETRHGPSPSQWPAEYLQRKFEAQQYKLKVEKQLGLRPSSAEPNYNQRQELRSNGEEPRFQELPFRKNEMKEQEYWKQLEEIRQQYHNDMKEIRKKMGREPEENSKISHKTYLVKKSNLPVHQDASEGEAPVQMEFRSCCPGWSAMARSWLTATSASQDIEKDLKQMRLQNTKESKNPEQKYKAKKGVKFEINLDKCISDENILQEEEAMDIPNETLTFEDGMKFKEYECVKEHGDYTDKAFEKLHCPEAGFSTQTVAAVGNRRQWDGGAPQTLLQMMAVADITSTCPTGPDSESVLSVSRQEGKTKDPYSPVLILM

[21] = biological target: Mitogen-activated protein kinase 12 (Homo sapiens) (UniProt P53778); test: Inhibition of p38-gamma at 3 uM
[22] = biological target: Serine/threonine-protein kinase PAK 2 (Homo sapiens) (UniProt Q13177); test: Inhibition of PAK2 at 3 uM
[23] = biological target: Cyclin-dependent kinase 17 (Homo sapiens) (UniProt Q00537); test: Inhibition of PCTK2 at 3 uM
[24] = biological target: Serine/threonine-protein kinase D3 (Homo sapiens) (UniProt O94806); test: Inhibition of PRKD3 at 3 uM
[25] = biological target: Receptor-interacting serine/threonine-protein kinase 1 (Homo sapiens) (UniProt Q13546); test: Inhibition of RIPK1 at 3 uM
[26] = biological target: Angiotensin-converting enzyme (Oryctolagus cuniculus) (UniProt P12822); test: Inhibition of rabbit ACE at 3 uM
Angiotensin-converting enzyme (Oryctolagus cuniculus), sequence (P12822 whole entry): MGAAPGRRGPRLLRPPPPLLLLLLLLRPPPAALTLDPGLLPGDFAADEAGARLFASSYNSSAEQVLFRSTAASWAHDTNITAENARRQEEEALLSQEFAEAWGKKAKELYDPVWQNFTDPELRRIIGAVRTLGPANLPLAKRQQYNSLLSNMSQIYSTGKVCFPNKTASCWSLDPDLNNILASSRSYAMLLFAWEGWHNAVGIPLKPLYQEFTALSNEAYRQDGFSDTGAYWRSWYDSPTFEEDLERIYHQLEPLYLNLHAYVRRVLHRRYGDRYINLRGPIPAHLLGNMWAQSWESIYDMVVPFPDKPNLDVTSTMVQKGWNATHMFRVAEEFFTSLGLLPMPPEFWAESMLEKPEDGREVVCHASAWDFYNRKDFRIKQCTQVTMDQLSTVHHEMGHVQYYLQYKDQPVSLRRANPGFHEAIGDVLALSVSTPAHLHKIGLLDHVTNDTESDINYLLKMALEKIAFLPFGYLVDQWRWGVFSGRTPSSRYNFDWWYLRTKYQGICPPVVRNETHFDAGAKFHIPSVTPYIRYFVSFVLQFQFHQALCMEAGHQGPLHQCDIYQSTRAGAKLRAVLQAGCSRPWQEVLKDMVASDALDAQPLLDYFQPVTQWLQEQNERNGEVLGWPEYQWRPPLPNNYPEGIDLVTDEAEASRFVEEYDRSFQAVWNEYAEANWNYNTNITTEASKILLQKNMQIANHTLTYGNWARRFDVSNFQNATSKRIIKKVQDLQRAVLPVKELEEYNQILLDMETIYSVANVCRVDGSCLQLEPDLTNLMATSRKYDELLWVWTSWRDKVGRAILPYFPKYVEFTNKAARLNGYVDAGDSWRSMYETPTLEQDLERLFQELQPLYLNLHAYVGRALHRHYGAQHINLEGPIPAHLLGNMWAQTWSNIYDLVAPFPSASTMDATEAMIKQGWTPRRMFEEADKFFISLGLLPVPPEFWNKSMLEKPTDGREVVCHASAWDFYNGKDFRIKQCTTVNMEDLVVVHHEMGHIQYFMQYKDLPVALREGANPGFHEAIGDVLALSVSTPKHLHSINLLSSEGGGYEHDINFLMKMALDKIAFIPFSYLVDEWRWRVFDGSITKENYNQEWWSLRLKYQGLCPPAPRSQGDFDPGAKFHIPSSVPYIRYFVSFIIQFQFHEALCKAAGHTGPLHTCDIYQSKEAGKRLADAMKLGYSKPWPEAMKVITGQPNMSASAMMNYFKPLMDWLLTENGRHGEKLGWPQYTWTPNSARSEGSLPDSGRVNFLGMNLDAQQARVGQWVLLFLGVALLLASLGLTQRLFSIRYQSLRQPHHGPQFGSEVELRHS
In short: (§2)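 Counter-screen binding/enzyme panel at single 3 μM, n=2; results as percent inhibition. Species per target as listed (rat NMDA, GABAA sites; human receptors, transporters; rabbit ACE).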

[27] = biological target: B1 bradykinin receptor (Homo sapiens) (UniProt P46663); test: Inhibition of human bradykinin B1 receptor at 3 uM; in short: as §2
[28] = biological target: Estrogen receptor (Homo sapiens) (UniProt P03372); test: Inhibition of human ERalpha at 3 uM; in short: as §2
[29] = biological target: Neuropeptide Y receptor type 2 (Homo sapiens) (UniProt P49146); test: Inhibition of human neuropeptide Y Y2 receptor at 3 uM
[30] = system: Tyrosine-protein kinase ABL1 (Homo sapiens), P00519 [M351T]; test: Inhibition of ABL1 M351T mutant at 3 uM
[31] = biological target: Cyclin-dependent kinase 2 (Homo sapiens) (UniProt P24941); test: Inhibition of CDK2 at 3 uM
[32] = biological target: Activin receptor type-1B (Homo sapiens) (UniProt P36896); test: Inhibition of ACVR1B at 3 uM
Activin receptor type-1B (Homo sapiens), sequence (P36896 whole entry): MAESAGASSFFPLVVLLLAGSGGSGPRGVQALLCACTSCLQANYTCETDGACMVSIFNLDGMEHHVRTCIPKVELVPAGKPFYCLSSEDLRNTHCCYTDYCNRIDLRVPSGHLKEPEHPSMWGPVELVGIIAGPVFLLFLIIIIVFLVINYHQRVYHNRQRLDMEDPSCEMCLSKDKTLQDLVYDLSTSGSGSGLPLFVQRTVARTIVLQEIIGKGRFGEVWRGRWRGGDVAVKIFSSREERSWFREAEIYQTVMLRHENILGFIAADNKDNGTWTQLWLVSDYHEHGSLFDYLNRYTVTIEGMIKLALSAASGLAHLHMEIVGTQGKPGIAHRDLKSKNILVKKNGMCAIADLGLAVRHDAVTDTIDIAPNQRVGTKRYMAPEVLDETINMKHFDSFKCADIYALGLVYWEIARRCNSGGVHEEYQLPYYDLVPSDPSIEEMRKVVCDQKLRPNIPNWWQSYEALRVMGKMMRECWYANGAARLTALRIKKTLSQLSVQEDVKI

[33] = biological target: Activin receptor type-2A (Homo sapiens) (UniProt P27037); test: Inhibition of ACVR2A at 3 uM
[34] = biological target: Atypical kinase COQ8B, mitochondrial (Homo sapiens) (UniProt Q96D53); test: Inhibition of ADCK4 at 3 uM
Atypical kinase COQ8B, mitochondrial (Homo sapiens), sequence (Q96D53 whole entry): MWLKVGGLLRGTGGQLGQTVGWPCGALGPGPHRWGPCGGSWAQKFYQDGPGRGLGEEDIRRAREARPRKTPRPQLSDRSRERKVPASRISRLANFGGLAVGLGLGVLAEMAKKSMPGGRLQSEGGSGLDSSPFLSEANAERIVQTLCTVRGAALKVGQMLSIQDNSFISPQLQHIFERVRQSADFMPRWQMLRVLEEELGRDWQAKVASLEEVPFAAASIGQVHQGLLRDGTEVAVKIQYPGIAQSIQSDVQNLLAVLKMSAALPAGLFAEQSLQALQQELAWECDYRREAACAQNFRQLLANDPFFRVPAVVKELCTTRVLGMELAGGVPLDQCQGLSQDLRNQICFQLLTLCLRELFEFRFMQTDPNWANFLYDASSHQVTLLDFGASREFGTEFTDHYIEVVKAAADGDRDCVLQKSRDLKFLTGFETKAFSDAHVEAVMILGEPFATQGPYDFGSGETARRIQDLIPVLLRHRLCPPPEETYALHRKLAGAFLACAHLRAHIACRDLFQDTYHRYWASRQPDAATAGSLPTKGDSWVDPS

[35] = biological target: 5'-AMP-activated protein kinase catalytic subunit alpha-2 (Homo sapiens) (UniProt P54646); test: Inhibition of AMPKalpha2 at 3 uM
[36] = biological target: Tyrosine-protein kinase receptor UFO (Homo sapiens) (UniProt P30530); test: Inhibition of AXL at 3 uM
[37] = biological target: Serine/threonine-protein kinase Chk1 (Homo sapiens) (UniProt O14757); test: Inhibition of CHEK1 at 3 uM
[38] = biological target: Dual specificity protein kinase CLK1 (Homo sapiens) (UniProt P49759); test: Inhibition of CLK1 at 3 uM
Dual specificity protein kinase CLK1 (Homo sapiens), sequence (P49759 whole entry, looked up): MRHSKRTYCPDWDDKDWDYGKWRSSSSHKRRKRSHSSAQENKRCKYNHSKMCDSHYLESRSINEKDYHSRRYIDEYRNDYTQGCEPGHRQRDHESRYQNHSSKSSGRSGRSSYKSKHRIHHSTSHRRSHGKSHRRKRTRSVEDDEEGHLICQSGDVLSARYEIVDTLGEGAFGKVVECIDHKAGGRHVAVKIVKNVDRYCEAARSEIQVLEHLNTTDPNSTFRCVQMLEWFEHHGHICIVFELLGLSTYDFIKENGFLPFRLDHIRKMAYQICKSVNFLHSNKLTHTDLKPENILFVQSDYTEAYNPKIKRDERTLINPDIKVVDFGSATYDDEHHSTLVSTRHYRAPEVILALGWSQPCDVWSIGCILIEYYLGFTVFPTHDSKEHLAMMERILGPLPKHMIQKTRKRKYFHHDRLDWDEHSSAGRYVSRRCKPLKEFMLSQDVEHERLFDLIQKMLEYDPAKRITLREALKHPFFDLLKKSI

[39] = biological target: 5-hydroxytryptamine receptor 2A (Homo sapiens) (UniProt P28223); test: Inhibition of human 5HT2 receptor at 3 uM; in short: as §2
[40] = biological target: Substance-P receptor (Homo sapiens) (UniProt P25103); test: Inhibition of human NK1 receptor at 3 uM; in short: as §2
[41] = biological target: Death-associated protein kinase 2 (Homo sapiens) (UniProt Q9UIK4); test: Inhibition of DAPK2 at 3 uM
Death-associated protein kinase 2 (Homo sapiens), sequence (Q9UIK4 whole entry, looked up): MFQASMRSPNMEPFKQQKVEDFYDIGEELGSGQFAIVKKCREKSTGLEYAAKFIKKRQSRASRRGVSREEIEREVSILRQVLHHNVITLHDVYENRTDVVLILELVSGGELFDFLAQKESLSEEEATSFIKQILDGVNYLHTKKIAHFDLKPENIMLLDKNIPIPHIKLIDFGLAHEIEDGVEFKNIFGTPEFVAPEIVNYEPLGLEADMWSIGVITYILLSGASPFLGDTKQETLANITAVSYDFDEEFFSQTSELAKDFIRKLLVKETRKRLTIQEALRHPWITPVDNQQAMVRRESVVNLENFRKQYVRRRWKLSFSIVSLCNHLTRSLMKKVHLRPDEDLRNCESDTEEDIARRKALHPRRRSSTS

[42] = biological target: Calcium/calmodulin-dependent protein kinase type II subunit gamma (Homo sapiens) (UniProt Q13555); test: Inhibition of CAMK2G at 3 uM
[43] = system: Epidermal growth factor receptor (Homo sapiens), P00533 [G719C]; test: Inhibition of EGFR G719C mutant at 3 uM; format: protein assay
Rattus norvegicus [44] = organism: Rattus norvegicus; settings: 3 uM
Oryctolagus cuniculus = organism: Oryctolagus cuniculus; settings: 3 uM
Rattus norvegicus [45] = organism: Rattus norvegicus; settings: 3 uM; remark: listed apart in the source

Compound: CN(C)CCOc1cc(-c2cn[nH]c2)ccc1NC(=O)C1COc2ccccc2O1 (stereo unspecified) [SR-3677]
- inhibition [1]: < 10%
- inhibition [2]: < 10%
- inhibition [3]: < 10%
- inhibition [4]: < 10%
- inhibition [5]: < 10%
- inhibition [6]: < 10%
- inhibition [7]: < 10%
- inhibition [8]: < 10%
- inhibition [9]: < 10%
- inhibition [10]: < 10%
- inhibition [11]: < 10%
- inhibition [12]: < 10%
- inhibition [13]: < 10%
- inhibition [14]: < 10%
- inhibition [15]: < 10%
- inhibition [16]: < 10%
- inhibition [17]: < 10%
- inhibition [18]: < 10%
- inhibition [19]: < 10%
- inhibition [20]: < 10%
- inhibition [21]: < 10%
- inhibition [22]: < 10%
- inhibition [23]: < 10%
- inhibition [24]: < 10%
- inhibition [25]: < 10%
- inhibition [26]: 1%
- inhibition [27]: -3%
- inhibition [28]: -2%
- inhibition [29]: 0%
- inhibition [30]: < 10%
- inhibition [31]: < 10%
- inhibition [32]: < 10%
- inhibition [33]: < 10%
- inhibition [34]: < 10%
- inhibition [35]: < 10%
- inhibition [36]: < 10%
- inhibition [37]: < 10%
- inhibition [38]: 94.9%
- inhibition [39]: 2%
- inhibition [40]: -6%
- inhibition [41]: < 10%
- inhibition [42]: < 10%
- inhibition [43]: < 10%
- inhibition (Rattus norvegicus [44]): 24%
- inhibition (Oryctolagus cuniculus): 4%
- inhibition (Rattus norvegicus [45]): -1%
